{"source": "ChEMBL document CHEMBL4152196", "about": "“Design, synthesis and biological evaluation of novel trimethylangelicin analogues targeting nuclear factor kB (NF-kB)” (Eur J Med Chem, 2018)", "key": {"Salmonella typhimurium [1]": {"system": "Salmonella typhimurium", "assay": "Genotoxicity in Salmonella typhimurium TA97A assessed as revertant colonies at 50 uL/plate in absence of Sprague-Dawley rat S9 metabolic activation after 72 hrs by Ames test (reference value: 1)", "type": "toxicity, organism-based", "conditions": "salmonella enterica subsp. enterica serovar typhimurium"}, "Salmonella typhimurium [2]": {"system": "Salmonella typhimurium", "assay": "Genotoxicity in Salmonella typhimurium TA97A assessed as revertant colonies at 10 uL/plate in presence of Sprague-Dawley rat S9 metabolic activation after 72 hrs by Ames test (reference value: 1)", "type": "toxicity, organism-based", "conditions": "salmonella enterica subsp. enterica serovar typhimurium"}, "IB3-1 [3]": {"system": "IB3-1", "assay": "Antiproliferative activity against human IB3-1 cells after 2 days by cell counting analysis", "type": "cell-based", "conditions": "IB3-1, 48 h", "outline": "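IB3-1 cells from a CF patient (ΔF508/W1282X), immortalized with adeno12/SV40, grown in LHC-8 with 5% FBS and no gentamycin at 37°C/5% CO₂. Treated at 12.5, 25, 50, 100, 200 and 800 µM. Cells counted by Coulter counter after 2 days, with untreated cells in log phase. IC₅₀ is the concentration giving 50% inhibition of cell growth.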"}, "Salmonella typhimurium [4]": {"system": "Salmonella typhimurium", "assay": "Genotoxicity in Salmonella typhimurium TA1535 assessed as revertant colonies at 50 uL/plate in absence of Sprague-Dawley rat S9 metabolic activation after 72 hrs by Ames test (reference value: 1)", "type": "toxicity, organism-based", "conditions": "salmonella enterica subsp. enterica serovar typhimurium"}, "Salmon testes DNA [5]": {"system": "Salmon testes DNA", "assay": "Induction of damage in salmon testes DNA at 100 uM in absence of 2.5 to 7.5 J/cm2 UVA irradiation by ethidium bromide dye-based agarose gel electrophoresis analysis", "type": "nucleic-acid assay", "conditions": "salmonidae"}, "Salmonella typhimurium [6]": {"system": "Salmonella typhimurium", "assay": "Genotoxicity in Salmonella typhimurium TA1535 assessed as revertant colonies at 50 uL/plate in presence of Sprague-Dawley rat S9 metabolic activation after 72 hrs by Ames test (reference value: 1)", "type": "toxicity, organism-based", "conditions": "salmonella enterica subsp. enterica serovar typhimurium"}, "Homo sapiens": {"species": "Homo sapiens", "assay": "Inhibition of NF-kappaB (unknown origin) assessed as decrease in NF-kappaB/DNA interaction at 12.5 uM using 32P-labeled target NF-kappaB double-stranded oligonucleotide after 30 mins by EMSA"}, "Salmonella typhimurium [7]": {"system": "Salmonella typhimurium", "assay": "Genotoxicity in Salmonella typhimurium TA100 assessed as revertant colonies at 50 uL/plate in presence of Sprague-Dawley rat S9 metabolic activation after 72 hrs by Ames test (reference value: 1)", "type": "toxicity, organism-based", "conditions": "salmonella enterica subsp. enterica serovar typhimurium"}, "IB3-1 [8]": {"system": "IB3-1", "assay": "Inhibition of TNF-alpha induced IL-15 production in human IB3-1 cells at 1 uM preincubated for 5 hrs followed by TNF-alpha stimulation and measured after 24 hrs relative to control", "type": "functional", "outline": "(§1)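 IB3-1 cells (CF patient, ΔF508/W1282X, adeno12/SV40-immortalized) grown in LHC-8 with 5% FBS, no gentamycin, 37°C/5% CO₂; 60% confluent monolayers seeded, compound added after 24 h, 5 h before 80 ng/ml TNF-α, then 24 h further incubation. Cytokines in supernatants measured by Bioplex 27-plex Luminex bead assay: beads, detection antibody, streptavidin–phycoerythrin, 30/30/10 min at room temperature.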"}, "Salmon testes DNA [9]": {"system": "Salmon testes DNA", "assay": "Binding affinity to salmon testes DNA assessed as furocoumarin-pyrimidine base formation in presence of 15 J/cm2 UVA light irradiation by TLC analysis", "type": "nucleic-acid assay", "conditions": "Salmonidae"}, "Salmon testes DNA [10]": {"system": "Salmon testes DNA", "assay": "Induction of damage in salmon testes DNA at 100 uM in presence of 2.5 to 7.5 J/cm2 UVA irradiation by ethidium bromide dye-based agarose gel electrophoresis analysis", "type": "nucleic-acid assay", "conditions": "salmonidae"}, "Salmonella typhimurium [11]": {"system": "Salmonella typhimurium", "assay": "Genotoxicity in Salmonella typhimurium TA100 assessed as revertant colonies at 1 uL/plate in absence of Sprague-Dawley rat S9 metabolic activation after 72 hrs by Ames test (reference value: 1)", "type": "toxicity, organism-based", "conditions": "salmonella enterica subsp. enterica serovar typhimurium"}, "Salmonella typhimurium [12]": {"system": "Salmonella typhimurium", "assay": "Genotoxicity in Salmonella typhimurium TA100 assessed as revertant colonies at 50 uL/plate in absence of Sprague-Dawley rat S9 metabolic activation after 72 hrs by Ames test (reference value: 1)", "type": "toxicity, organism-based", "conditions": "salmonella enterica subsp. enterica serovar typhimurium"}, "Salmonella typhimurium [13]": {"system": "Salmonella typhimurium", "assay": "Genotoxicity in Salmonella typhimurium TA98 assessed as revertant colonies at 50 uL/plate in presence of Sprague-Dawley rat S9 metabolic activation after 72 hrs by Ames test (reference value: 1)", "type": "toxicity, organism-based", "conditions": "salmonella enterica subsp. enterica serovar typhimurium"}, "IB3-1 [14]": {"system": "IB3-1", "assay": "Inhibition of TNF-alpha induced PDGF-B chain production in human IB3-1 cells at 1 uM preincubated for 5 hrs followed by TNF-alpha stimulation and measured after 24 hrs relative to control", "type": "functional", "outline": "as §1"}, "Salmonella typhimurium [15]": {"system": "Salmonella typhimurium", "assay": "Genotoxicity in Salmonella typhimurium TA100 assessed as revertant colonies at 100 uL/plate in presence of Sprague-Dawley rat S9 metabolic activation after 72 hrs by Ames test (reference value: 1)", "type": "toxicity, organism-based", "conditions": "salmonella enterica subsp. enterica serovar typhimurium"}, "Salmonella typhimurium [16]": {"system": "Salmonella typhimurium", "assay": "Genotoxicity in Salmonella typhimurium TA1535 assessed as revertant colonies at 100 uL/plate in presence of Sprague-Dawley rat S9 metabolic activation after 72 hrs by Ames test (reference value: 1)", "type": "toxicity, organism-based", "conditions": "salmonella enterica subsp. enterica serovar typhimurium"}, "K562": {"system": "K562", "assay": "Cytotoxicity against human K562 cells after 2 days by cell counting analysis", "type": "cell-based", "conditions": "k562, 48 h"}, "Salmonella typhimurium [17]": {"system": "Salmonella typhimurium", "assay": "Genotoxicity in Salmonella typhimurium TA100 assessed as revertant colonies at 5 uL/plate in absence of Sprague-Dawley rat S9 metabolic activation after 72 hrs by Ames test (reference value: 1)", "type": "toxicity, organism-based", "conditions": "salmonella enterica subsp. enterica serovar typhimurium"}, "IB3-1 [18]": {"system": "IB3-1", "assay": "Inhibition of TNF-alpha induced IFN-gamma production in human IB3-1 cells at 1 uM preincubated for 5 hrs followed by TNF-alpha stimulation and measured after 24 hrs relative to control", "type": "functional", "outline": "as §1"}, "Salmonella typhimurium [19]": {"system": "Salmonella typhimurium", "assay": "Genotoxicity in Salmonella typhimurium TA1535 assessed as revertant colonies at 10 uL/plate in presence of Sprague-Dawley rat S9 metabolic activation after 72 hrs by Ames test (reference value: 1)", "type": "toxicity, organism-based", "conditions": "salmonella enterica subsp. enterica serovar typhimurium"}, "U-251": {"system": "U-251", "assay": "Cytotoxicity against human U251 cells after 2 days by cell counting analysis", "type": "cell-based", "conditions": "u-251, 48 h"}, "Salmonella typhimurium [20]": {"system": "Salmonella typhimurium", "assay": "Genotoxicity in Salmonella typhimurium TA98 assessed as revertant colonies at 100 uL/plate in presence of Sprague-Dawley rat S9 metabolic activation after 72 hrs by Ames test (reference value: 1)", "type": "toxicity, organism-based", "conditions": "salmonella enterica subsp. enterica serovar typhimurium"}, "Salmonella typhimurium [21]": {"system": "Salmonella typhimurium", "assay": "Genotoxicity in Salmonella typhimurium TA98 assessed as revertant colonies at 100 uL/plate in absence of Sprague-Dawley rat S9 metabolic activation after 72 hrs by Ames test (reference value: 1)", "type": "toxicity, organism-based", "conditions": "salmonella enterica subsp. enterica serovar typhimurium"}, "Salmonella typhimurium [22]": {"system": "Salmonella typhimurium", "assay": "Genotoxicity in Salmonella typhimurium TA97A assessed as revertant colonies at 100 uL/plate in absence of Sprague-Dawley rat S9 metabolic activation after 72 hrs by Ames test (reference value: 1)", "type": "toxicity, organism-based", "conditions": "salmonella enterica subsp. enterica serovar typhimurium"}}, "note": "The source made the active and inactive calls. The rule behind the calls is not given here.", "data": [{"smiles": "CCc1cc2c(C(C)C)cc(=O)oc2c2c(C)coc12", "values": [{"measurement": "T/C", "setting": "Salmonella typhimurium [1]", "value": 1.1}, {"measurement": "T/C", "setting": "Salmonella typhimurium [2]", "value": 1.2}, {"measurement": "IC50", "setting": "IB3-1 [3]", "value": "> 200", "unit": "µM"}, {"measurement": "T/C", "setting": "Salmonella typhimurium [4]", "value": 1}, {"measurement": "Activity", "setting": "Salmon testes DNA [5]", "value": "Not Active"}, {"measurement": "T/C", "setting": "Salmonella typhimurium [6]", "value": 1}, {"measurement": "inhibition", "setting": "Homo sapiens", "value": "Active"}, {"measurement": "T/C", "setting": "Salmonella typhimurium [7]", "value": 1.2}, {"measurement": "inhibition at 1 µM", "setting": "IB3-1 [8]", "value": "> 20", "unit": "%"}, {"measurement": "Activity", "setting": "Salmon testes DNA [9]", "value": "inactive"}, {"measurement": "Activity", "setting": "Salmon testes DNA [10]", "value": "Not Active"}, {"measurement": "T/C", "setting": "Salmonella typhimurium [11]", "value": 0.8}, {"measurement": "T/C", "setting": "Salmonella typhimurium [12]", "value": 0.9}, {"measurement": "T/C", "setting": "Salmonella typhimurium [13]", "value": 0.7}, {"measurement": "inhibition at 1 µM", "setting": "IB3-1 [14]", "value": "> 20", "unit": "%"}, {"measurement": "T/C", "setting": "Salmonella typhimurium [15]", "value": 1.5}, {"measurement": "T/C", "setting": "Salmonella typhimurium [16]", "value": 0.8}, {"measurement": "Activity", "setting": "K562", "value": "Non-Toxic"}, {"measurement": "T/C", "setting": "Salmonella typhimurium [17]", "value": 1}, {"measurement": "inhibition at 1 µM", "setting": "IB3-1 [18]", "value": "> 20", "unit": "%"}, {"measurement": "T/C", "setting": "Salmonella typhimurium [19]", "value": 1.2}, {"measurement": "Activity", "setting": "U-251", "value": "Non-Toxic"}, {"measurement": "T/C", "setting": "Salmonella typhimurium [20]", "value": 0.6}, {"measurement": "T/C", "setting": "Salmonella typhimurium [21]", "value": 1.2}, {"measurement": "T/C", "setting": "Salmonella typhimurium [22]", "value": 1}]}]}
